Data reported in publication PMC5594746 (Journal of biomolecular screening, 2016).

Tests used:
mutant hV2R [L83Q] = mutant hV2R [L83Q] (Homo sapiens, UniProt P30518, L83Q); experiment: V2R pharmacoperone cAMP luminescence; format: cell-based; conditions: for activity as powder (active = EC50 ≤ 5 μM): de novo powder samples, titration assay, tested for the first time as powders
Summary of the method: (§1)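 Cryopreserved cells carrying tet-regulated hV2R L83Q were thawed and plated at 2,000/well in growth medium. Compound was pin-added (0.4% DMSO), then incubated 17 h at 37 °C, 5% CO2. Cells were stimulated with 5 μM vasopressin (final) in serum-free medium containing 2.5 mM IBMX for 2 h. After 10 min at room temperature, cAMP-Glo was added (19 min), then Kinase-Glo (10 min). Luminescence, inversely proportional to cAMP, was read.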

[1] = test system: NDI associated V2R mutants; conditions: cited from earlier work
V2R + DOX = experiment: V2R + Dox cAMP counterscreen; format: cell-based; conditions: Tet minus promoter inactive, no receptor protein made
Summary of the method: as §1

V2R = conditions: regardless of species tested; cited from earlier work

| SMILES | activity as powder (active = EC50 ≤ 5 μM) (mutant hV2R [L83Q]) | further results |
| --- | --- | --- |
| CN[C@@H]1C[C@H]2O[C@@](C)([C@@H]1OC)n1c3ccccc3c3c4c(c5c6ccccc6n2c5c31)C(=O)NC4 [staurosporine, reference compound] |  | % activation, primary screen (mutant hV2R [L83Q]; singlicate, nominal 5.22 μM, normalized to SR121463 high control): ≤ −50% |
| O=C(Nc1nc2ccc(F)cc2s1)c1ccc(S(=O)(=O)N2CCCCC2)cc1 [SR-01000442043] | lack of activity |  |
| Cc1ccc2nc(NC(=O)c3cccc(Cl)c3)sc2c1 [SR-01000461570] | lack of activity |  |
| CCN(CC)S(=O)(=O)c1ccc(C(=O)Nc2nc3ccc(Cl)cc3s2)cc1 [SR-01000392254] | lack of activity |  |
| COc1ccc(-c2csc(NC(=O)c3ccc(S(=O)(=O)N4CC(C)CC(C)C4)cc3)n2)cc1C (stereo not shown) [SR-01000443595] |  | EC50 (mutant hV2R [L83Q]; de-novo powder sample, CRC format): 70 nM |
| Cc1ccc2nc(NC(=O)c3cc(I)ccc3Cl)sc2c1 [SR-01000405773] | lack of activity |  |
| COc1ccc2nc(NC(=O)c3ccc(S(=O)(=O)N4CCCCC4)cc3)sc2c1 [SR-01000393329] | lack of activity |  |
| CCOc1ccc2c(c1)C1(CCC(OCCN3CCOCC3)CC1)C(=O)N2S(=O)(=O)c1ccc(C(=O)NC(C)(C)C)cc1OC (stereo not shown) [SR121463] |  | number of NDI associated V2R mutants on which active [1]: at least 8; response of + Dox cells (V2R + DOX): non-responsive; Ki (V2R): low nanomolar |
